Experimental data: ChEMBL document CHEMBL4842397, “Macrocyclization as a Source of Desired Polypharmacology. Discovery of Triple PI3K/mTOR/PIM Inhibitors” (ACS Med Chem Lett, 2021); call rule not given here
One block for each compound: values may come before it.

Tests used:
[1] = target: Serine/threonine-protein kinase mTOR (Homo sapiens, UniProt P42345); test: Inhibition of mTOR (unknown origin) by LanthaScreen assay
[2] = target: Phosphatidylinositol 4,5-bisphosphate 3-kinase catalytic subunit alpha isoform (Homo sapiens, UniProt P42336); test: Inhibition of PI3Kalpha (unknown origin) by ADP-Glo assay
[3] = target: Serine/threonine-protein kinase pim-1 (Homo sapiens, UniProt P11309); test: Inhibition of human PIM1 using ARKRRRHPSGPPTA as substrate measured after 1.5 hrs by ADP hunter plus assay
[4] = Tmax in BALB/c mouse at 10 mg/kg, po; assay type: ADME, organism-based; conditions: in vivo
How it was run: (§1)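 Preliminary single-dose pharmacokinetics in BALB-C mice, given I.V. or P.O. Units: AUC h.ng/mL, T1/2 h, Cl L/h/kg, Vd L/kg, Cmax ng/mL, Tmax h. Bioavailability is the absorbed fraction at the doses tested.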

[5] = target: PI3-kinase p110-alpha/p85-alpha (Homo sapiens, UniProt P42336); test: Inhibition of human PI3K p110alpha/p85alpha by HTRF assay; assay type: protein-complex assay
How it was run: (§2)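 Ki from an HTRF assay on each PI3K isoform, reported in nM as the average of two independent experiments.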

[6] = Microsomal stability in mouse liver microsomes incubated for 30 mins by LC-MS/MS analysis; assay type: ADME, Microsome; conditions: read-out: Stabilty
[7] = Volume of distribution at steady state in BALB/c mouse at 1 mg/kg, iv; assay type: ADME, organism-based; conditions: in vivo; how it was run: as §1
[8] = target: Phosphatidylinositol 4,5-bisphosphate 3-kinase catalytic subunit gamma isoform (Homo sapiens, UniProt P48736); test: Inhibition of human PI3Kgamma by HTRF assay; how it was run: as §2
[9] = target: Serine/threonine-protein kinase pim-3 (Homo sapiens, UniProt Q86V86); test: Inhibition of PIM3 (unknown origin) using ARKRRRHPSGPPTA as peptide substrate by ADP Hunter Plus assay
[10] = target: Serine/threonine-protein kinase PIM (Homo sapiens, UniProt P11309+Q9P1W9+Q86V86); test: Inhibition of PIM in human MV4-11 cells assessed as BAD phosphorylation at Ser112 measured after over night incubation by lotting based cellular assay; assay type: cell-based
[11] = Microsomal stability in rat liver microsomes incubated for 30 mins by LC-MS/MS analysis; assay type: ADME, Microsome; conditions: read-out: Stabilty
[12] = target: Serine/threonine-protein kinase pim-2 (Homo sapiens, UniProt Q9P1W9); test: Inhibition of PIM2 (unknown origin) using ARKRRRHPSGPPTA as peptide substrate by ADP Hunter Plus assay
[13] = Clearance in BALB/c mouse at 1 mg/kg, iv; assay type: ADME, organism-based; conditions: in vivo; how it was run: as §1
[14] = target: PI3-kinase p110-delta/p85-alpha (Homo sapiens, UniProt O00329); test: Inhibition of human PI3K p110delta/p85alpha by HTRF assay; assay type: protein-complex assay; how it was run: as §2
PI3K/mTOR (Homo sapiens) = test: Inhibition of PI3K/mTOR in human MV4-11 cells assessed as Akt phosphorylation at Ser473 measured after over night incubation by lotting based cellular assay
[15] = AUClast in BALB/c mouse at 1 mg/kg, iv; assay type: ADME, organism-based; set-up: route intravenous, time 0 - last, dose 1 mg/kg; conditions: in vivo; how it was run: as §1
[16] = Microsomal stability in human liver microsomes incubated for 30 mins by LC-MS/MS analysis; assay type: ADME, Microsome; conditions: read-out: Stabilty
Cytochrome P450 2C9 = Cytochrome P450 2C9 (Homo sapiens, UniProt P11712); test: Inhibition of CYP2C9 (unknown origin); assay type: ADME
[17] = Half life in BALB/c mouse at 10 mg/kg, po; assay type: ADME, organism-based; conditions: in vivo; how it was run: as §1
PI3K p110 beta/p85 alpha = PI3K p110 beta/p85 alpha (Homo sapiens, UniProt P42338); test: Inhibition of human PI3K p110beta/p85alpha by HTRF assay; assay type: protein-complex assay; how it was run: as §2
[18] = target: Voltage-gated inwardly rectifying potassium channel KCNH2 (Homo sapiens, UniProt Q12809); test: Inhibition of human ERG at < 30 uM
[19] = AUClast in BALB/c mouse at 10 mg/kg, po; assay type: ADME, organism-based; set-up: time 0 - last, route oral, dose 10 mg/kg; conditions: in vivo; how it was run: as §1
[20] = Oral bioavailability in BALB/c mouse at 10 mg/kg; assay type: ADME, organism-based; conditions: in vivo; how it was run: as §1
[21] = Half life in BALB/c mouse at 1 mg/kg, iv; assay type: ADME, organism-based; conditions: in vivo; how it was run: as §1
[22] = Clearance in BALB/c mouse at 0.7 mg/kg, iv; assay type: ADME, organism-based; conditions: in vivo; how it was run: as §1
[23] = Volume of distribution at steady state in BALB/c mouse at 0.7 mg/kg, iv; assay type: ADME, organism-based; conditions: in vivo, read-out: Vdss; how it was run: as §1
[24] = Cmax in BALB/c mouse at 5 mg/kg, po; assay type: ADME, organism-based; set-up: route oral, dose 5 mg/kg; conditions: in vivo; how it was run: as §1
[25] = Tmax in BALB/c mouse at 5 mg/kg, po; assay type: ADME, organism-based; conditions: in vivo; how it was run: as §1
[26] = Half life in BALB/c mouse at 0.7 mg/kg, iv; assay type: ADME, organism-based; conditions: in vivo; how it was run: as §1
[27] = Half life in BALB/c mouse at 5 mg/kg, po; assay type: ADME, organism-based; conditions: in vivo; how it was run: as §1
[28] = AUClast in BALB/c mouse at 0.7 mg/kg, iv; assay type: ADME, organism-based; set-up: route intravenous, time 0 - last, dose 0.7 mg/kg; conditions: in vivo; how it was run: as §1
[29] = Oral bioavailability in BALB/c mouse at 5 mg/kg; assay type: ADME, organism-based; conditions: in vivo; how it was run: as §1
[30] = AUClast in BALB/c mouse at 5 mg/kg, po; assay type: ADME, organism-based; set-up: route oral, time 0 - last, dose 5 mg/kg; conditions: in vivo; how it was run: as §1

Chain of Serine/threonine-protein kinase pim-1 (P11309 whole entry): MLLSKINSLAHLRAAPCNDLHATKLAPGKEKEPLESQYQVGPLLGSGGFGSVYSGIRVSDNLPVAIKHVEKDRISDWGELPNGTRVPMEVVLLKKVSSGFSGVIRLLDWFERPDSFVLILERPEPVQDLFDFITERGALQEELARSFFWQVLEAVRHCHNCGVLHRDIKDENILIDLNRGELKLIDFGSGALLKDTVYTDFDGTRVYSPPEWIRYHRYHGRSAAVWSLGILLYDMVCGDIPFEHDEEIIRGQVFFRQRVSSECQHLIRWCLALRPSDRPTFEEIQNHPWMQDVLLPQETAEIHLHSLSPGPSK
Chain of Phosphatidylinositol 4,5-bisphosphate 3-kinase catalytic subunit alpha isoform (P42336 whole entry, canonical isoform): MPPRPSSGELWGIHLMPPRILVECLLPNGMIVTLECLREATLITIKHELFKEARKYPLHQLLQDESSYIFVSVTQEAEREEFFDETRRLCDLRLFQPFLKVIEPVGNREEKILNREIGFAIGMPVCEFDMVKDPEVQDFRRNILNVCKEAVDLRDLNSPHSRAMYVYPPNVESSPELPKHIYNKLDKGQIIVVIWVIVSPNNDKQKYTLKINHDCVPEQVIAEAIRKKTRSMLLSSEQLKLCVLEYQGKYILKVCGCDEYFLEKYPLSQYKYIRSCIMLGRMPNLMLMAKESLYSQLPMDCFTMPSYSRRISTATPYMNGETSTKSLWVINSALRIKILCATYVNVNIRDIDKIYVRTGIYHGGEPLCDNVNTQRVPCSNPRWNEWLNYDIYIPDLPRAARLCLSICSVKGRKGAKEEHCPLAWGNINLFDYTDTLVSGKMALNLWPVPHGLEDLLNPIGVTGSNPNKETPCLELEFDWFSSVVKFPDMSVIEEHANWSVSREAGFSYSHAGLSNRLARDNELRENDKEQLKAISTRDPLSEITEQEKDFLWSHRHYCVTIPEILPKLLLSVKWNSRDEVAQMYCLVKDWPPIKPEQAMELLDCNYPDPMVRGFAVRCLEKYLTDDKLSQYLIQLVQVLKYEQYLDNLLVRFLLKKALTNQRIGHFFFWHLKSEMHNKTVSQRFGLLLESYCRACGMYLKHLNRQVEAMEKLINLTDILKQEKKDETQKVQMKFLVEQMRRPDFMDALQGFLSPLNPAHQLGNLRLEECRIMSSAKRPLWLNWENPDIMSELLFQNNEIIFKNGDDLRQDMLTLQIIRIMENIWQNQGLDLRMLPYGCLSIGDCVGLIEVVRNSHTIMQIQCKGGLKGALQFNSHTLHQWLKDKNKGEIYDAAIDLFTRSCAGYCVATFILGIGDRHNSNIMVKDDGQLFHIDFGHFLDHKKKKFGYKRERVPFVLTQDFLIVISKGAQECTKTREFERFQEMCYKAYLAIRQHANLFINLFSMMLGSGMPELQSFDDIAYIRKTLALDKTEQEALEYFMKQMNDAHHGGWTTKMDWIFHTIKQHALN
Chain of Phosphatidylinositol 4,5-bisphosphate 3-kinase catalytic subunit gamma isoform (P48736 whole entry, canonical isoform): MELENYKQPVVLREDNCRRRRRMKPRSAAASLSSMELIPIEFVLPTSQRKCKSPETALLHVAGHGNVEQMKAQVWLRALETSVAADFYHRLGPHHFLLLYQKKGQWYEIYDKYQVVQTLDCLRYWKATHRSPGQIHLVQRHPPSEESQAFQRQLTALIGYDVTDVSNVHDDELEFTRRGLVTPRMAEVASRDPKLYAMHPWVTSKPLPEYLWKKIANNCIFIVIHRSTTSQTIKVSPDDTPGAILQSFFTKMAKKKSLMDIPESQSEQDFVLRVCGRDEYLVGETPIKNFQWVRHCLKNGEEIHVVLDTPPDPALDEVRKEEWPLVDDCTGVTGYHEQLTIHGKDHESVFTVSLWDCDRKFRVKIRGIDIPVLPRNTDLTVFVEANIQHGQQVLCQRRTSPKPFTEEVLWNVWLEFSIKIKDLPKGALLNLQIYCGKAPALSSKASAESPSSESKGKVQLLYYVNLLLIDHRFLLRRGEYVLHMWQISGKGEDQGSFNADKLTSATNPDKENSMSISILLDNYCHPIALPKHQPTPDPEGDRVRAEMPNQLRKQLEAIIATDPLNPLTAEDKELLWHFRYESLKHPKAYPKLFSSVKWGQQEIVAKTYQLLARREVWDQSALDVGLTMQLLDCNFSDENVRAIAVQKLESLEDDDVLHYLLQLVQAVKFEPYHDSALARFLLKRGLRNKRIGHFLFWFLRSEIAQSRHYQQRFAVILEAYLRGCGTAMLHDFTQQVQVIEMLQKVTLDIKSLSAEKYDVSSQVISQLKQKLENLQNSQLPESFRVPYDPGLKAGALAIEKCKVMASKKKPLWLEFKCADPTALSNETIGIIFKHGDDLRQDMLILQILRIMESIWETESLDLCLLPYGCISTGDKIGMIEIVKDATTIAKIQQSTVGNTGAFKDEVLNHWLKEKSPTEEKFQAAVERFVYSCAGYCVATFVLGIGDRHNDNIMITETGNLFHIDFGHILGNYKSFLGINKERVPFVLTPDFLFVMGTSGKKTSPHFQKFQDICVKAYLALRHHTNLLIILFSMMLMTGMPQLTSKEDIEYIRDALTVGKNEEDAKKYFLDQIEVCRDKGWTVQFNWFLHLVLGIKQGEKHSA
Chain of PI3-kinase p110-alpha/p85-alpha (P27986 whole entry, canonical isoform): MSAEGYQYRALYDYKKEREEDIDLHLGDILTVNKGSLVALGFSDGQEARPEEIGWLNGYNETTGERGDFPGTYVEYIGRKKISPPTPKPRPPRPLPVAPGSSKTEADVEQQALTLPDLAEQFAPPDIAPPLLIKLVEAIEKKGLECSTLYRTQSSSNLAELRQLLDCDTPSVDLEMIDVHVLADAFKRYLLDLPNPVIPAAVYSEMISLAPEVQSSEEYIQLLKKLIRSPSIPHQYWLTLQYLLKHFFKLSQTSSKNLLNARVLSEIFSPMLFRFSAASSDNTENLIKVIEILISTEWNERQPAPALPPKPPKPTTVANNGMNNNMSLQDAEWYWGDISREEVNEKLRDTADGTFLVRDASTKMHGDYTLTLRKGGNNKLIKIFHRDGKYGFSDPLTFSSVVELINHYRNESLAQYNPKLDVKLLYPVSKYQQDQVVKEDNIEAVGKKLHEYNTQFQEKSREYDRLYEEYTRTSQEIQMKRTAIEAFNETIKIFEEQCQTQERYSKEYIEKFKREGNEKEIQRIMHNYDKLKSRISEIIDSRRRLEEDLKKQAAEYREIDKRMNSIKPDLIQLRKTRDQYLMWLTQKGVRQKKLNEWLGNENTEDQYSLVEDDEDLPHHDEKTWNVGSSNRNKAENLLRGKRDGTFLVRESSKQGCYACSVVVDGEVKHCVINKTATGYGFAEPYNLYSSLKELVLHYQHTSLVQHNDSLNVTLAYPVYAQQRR
Chain of PI3-kinase p110-alpha/p85-alpha (P42336 whole entry, canonical isoform): as the sequence (P42336 whole entry, canonical isoform) above
Chain of PI3K p110 beta/p85 alpha (P27986 whole entry): as the sequence (P27986 whole entry, canonical isoform) above
Chain of PI3K p110 beta/p85 alpha (P42338 whole entry): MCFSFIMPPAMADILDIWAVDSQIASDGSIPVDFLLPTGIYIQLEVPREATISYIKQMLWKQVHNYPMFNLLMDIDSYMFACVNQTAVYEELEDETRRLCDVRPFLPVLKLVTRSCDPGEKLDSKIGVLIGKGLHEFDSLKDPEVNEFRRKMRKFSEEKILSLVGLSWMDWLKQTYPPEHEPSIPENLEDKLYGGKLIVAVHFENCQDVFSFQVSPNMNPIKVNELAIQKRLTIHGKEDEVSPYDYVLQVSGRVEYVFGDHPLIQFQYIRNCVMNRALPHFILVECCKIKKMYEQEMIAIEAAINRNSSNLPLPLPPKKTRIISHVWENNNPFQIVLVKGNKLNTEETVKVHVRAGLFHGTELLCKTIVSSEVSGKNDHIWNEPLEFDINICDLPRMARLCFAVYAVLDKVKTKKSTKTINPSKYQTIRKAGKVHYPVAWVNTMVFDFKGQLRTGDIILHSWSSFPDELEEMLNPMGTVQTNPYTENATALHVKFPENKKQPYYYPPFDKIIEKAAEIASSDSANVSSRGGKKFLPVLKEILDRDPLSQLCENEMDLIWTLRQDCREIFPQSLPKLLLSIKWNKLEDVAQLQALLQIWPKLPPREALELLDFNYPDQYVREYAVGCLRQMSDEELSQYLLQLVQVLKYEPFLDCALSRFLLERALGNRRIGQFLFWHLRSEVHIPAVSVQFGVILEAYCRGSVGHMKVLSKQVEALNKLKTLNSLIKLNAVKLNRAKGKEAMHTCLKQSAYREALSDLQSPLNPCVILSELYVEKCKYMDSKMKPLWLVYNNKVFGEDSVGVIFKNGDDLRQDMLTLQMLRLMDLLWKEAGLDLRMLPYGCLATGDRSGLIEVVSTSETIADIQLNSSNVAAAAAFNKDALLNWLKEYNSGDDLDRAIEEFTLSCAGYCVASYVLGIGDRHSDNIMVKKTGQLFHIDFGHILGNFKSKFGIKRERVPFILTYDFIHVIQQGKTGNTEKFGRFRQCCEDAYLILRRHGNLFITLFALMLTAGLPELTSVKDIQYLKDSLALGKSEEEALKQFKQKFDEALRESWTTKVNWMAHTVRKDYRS
Chain of Serine/threonine-protein kinase pim-2 (Q9P1W9 whole entry): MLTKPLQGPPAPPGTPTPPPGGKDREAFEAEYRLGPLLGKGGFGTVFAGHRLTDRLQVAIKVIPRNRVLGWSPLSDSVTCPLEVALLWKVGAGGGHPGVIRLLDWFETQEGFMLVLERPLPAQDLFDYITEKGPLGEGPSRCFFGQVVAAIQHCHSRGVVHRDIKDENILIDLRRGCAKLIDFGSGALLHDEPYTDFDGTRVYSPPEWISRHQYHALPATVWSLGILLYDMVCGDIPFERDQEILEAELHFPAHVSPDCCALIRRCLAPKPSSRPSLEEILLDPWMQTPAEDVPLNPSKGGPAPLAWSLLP

Compound: COc1ncc(-c2sc3c(-c4ccc(CNC=O)s4)ncnc3c2C)cc1NS(=O)(=O)c1ccccc1
IC50 [1]: 80.9 nM
IC50 [2]: 3.29 nM
IC50 [3]: > 10000 nM

Compound: COc1ncc2cc1NS(=O)(=O)c1cccc(c1)C(=O)NCc1csc(c1)-c1ncnc3c1SC2=C3
IC50 [1]: > 10000 nM
IC50 [2]: 28.9 nM
IC50 [3]: 13.1 nM

Compound: CNC(=O)c1cccc(S(=O)(=O)Nc2cc(-c3sc4c(-c5cccs5)ncnc4c3C)cnc2OC)c1
IC50 [1]: 604 nM
IC50 [2]: 6.72 nM
IC50 [3]: > 10000 nM

Compound: COc1ncc2cc1NS(=O)(=O)c1cccc(c1)C(=O)NC[C@H]1CCN(C1)c1ncnc3c1SC2=C3C
IC50 [1]: > 10000 nM
IC50 [2]: 3.15 nM
IC50 [3]: 44 nM

Compound: COc1ncc2cc1NS(=O)(=O)c1cccc(c1)C(=O)NCc1cncc(c1)-c1ncnc3c1SC2=C3
IC50 [1]: > 10000 nM
IC50 [2]: 74.6 nM
IC50 [3]: 45.8 nM

Compound: COc1ncc2cc1NS(=O)(=O)c1cccc(c1)C(=O)NC[C@@H]1CCN(C1)c1ncnc3c1SC2=C3C
IC50 [1]: > 10000 nM
IC50 [2]: 3.08 nM
IC50 [3]: 122 nM

Compound: COc1ncc2cc1NS(=O)(=O)c1ccc(F)c(c1)C(=O)NCC1=CC=C(S1)c1ncnc3c1SC2=C3
IC50 [1]: 2100 nM
IC50 [2]: 6.34 nM
IC50 [3]: 14.6 nM

Compound: COc1ncc2cc1NS(=O)(=O)c1cccc(c1)C(=O)NCCn1cc(cn1)-c1ncnc3c1SC2=C3C
IC50 [1]: 197 nM
IC50 [2]: 0.43 nM
IC50 [3]: 178 nM

Compound: COc1ncc2cc1NS(=O)(=O)c1cccc(c1)C(=O)NCc1cncc(c1)-c1ncnc3c1SC2=C3C
IC50 [1]: 175 nM
IC50 [2]: 19 nM
IC50 [3]: 42.9 nM

Compound: COc1ncc2cc1NS(=O)(=O)c1cccc(c1)C(=O)NCc1cc(ccn1)-c1ncnc3c1SC2=C3
IC50 [1]: > 10000 nM
IC50 [2]: 50.2 nM
IC50 [3]: 649 nM

Compound: COc1ncc2cc1NS(=O)(=O)c1cccc(c1)C(=O)NCc1cc(cs1)-c1ncnc3c1SC2=C3
IC50 [1]: > 10000 nM
IC50 [2]: 13.7 nM
IC50 [3]: 154 nM

Compound: COc1ncc2cc1NS(=O)(=O)c1ccc(F)c(c1)C(=O)NCC1=CC=C(S1)c1ncnc3c1SC2=C3C
IC50 [1]: 74.5 nM
IC50 [2]: 0.13 nM
Ki [5]: 0.27 nM
clearance [22]: 1.05 mL/min/kg
Ki [8]: 0.17 nM
IC50 [9]: 5.75 nM
Vd [23]: 0.26 L/kg
Cmax [24]: 9370 ng/mL
EC50 [10]: 60 nM
Tmax [25]: 5 h
half-life [26]: 2.96 h
IC50 [12]: 8.04 nM
Ki [14]: 0.13 nM
EC50 (PI3K/mTOR (Homo sapiens)): < 1 nM
half-life [27]: 14.6 h
remaining at 0.5 h [16]: > 98%
Ki (PI3K p110 beta/p85 alpha): 0.31 nM
AUC(0-t) [28]: 11200 ng·h/mL
inhibition (INH) [18]: Not Active
bioavailability [29]: 124%
AUC(0-t) [30]: 99100 ng·h/mL
IC50 [3]: 22.3 nM

Compound: COc1ncc2cc1NS(=O)(=O)c1cccc(c1)C(=O)NCc1nc(cs1)-c1ncnc3c1SC2=C3
IC50 [1]: > 10000 nM
IC50 [2]: 123 nM
IC50 [3]: > 10000 nM

Compound: COc1ncc2cc1NS(=O)(=O)c1cccc(c1)C(=O)NCCn1cc(cn1)-c1ncnc3c1SC2=C3
IC50 [1]: > 10000 nM
IC50 [2]: 58.3 nM
IC50 [3]: 254 nM

Further lines, with some results ahead:

IC50 [1]: > 10000 nM
IC50 [2]: 381 nM
IC50 [3]: 247 nM
Compound: COc1ncc2cc1NS(=O)(=O)c1cccc(c1)C(=O)NCC1=CC=C(O1)c1ncnc3c1SC2=C3

IC50 [1]: > 10000 nM
IC50 [2]: 6.28 nM
IC50 [3]: 11.1 nM
Compound: COc1ncc2cc1NS(=O)(=O)c1ccc(Cl)c(c1)C(=O)NCC1=CC=C(S1)c1ncnc3c1SC2=C3

IC50 [1]: 5700 nM
IC50 [2]: 17 nM
IC50 [3]: 12.9 nM
Compound: COc1ncc2cc1NS(=O)(=O)c1cccc(c1)C(=O)NCC1=CC=C(S1)c1ncnc3c1SC2=C3

IC50 [1]: 2030 nM
IC50 [2]: 0.66 nM
IC50 [3]: 39.1 nM
Compound: COc1ncc2cc1NS(=O)(=O)c1cccc(c1)C(=O)NC[C@@H]1CN(CCO1)c1ncnc3c1SC2=C3C

IC50 [1]: 5570 nM
IC50 [2]: 6.91 nM
IC50 [3]: 65.7 nM
Compound: COc1ccc2cc1C(=O)NCC1=CC=C(S1)c1ncnc3c1SC(=C3)c1cnc(OC)c(c1)NS2(=O)=O

IC50 [1]: > 10000 nM
IC50 [2]: 16.8 nM
IC50 [3]: 279 nM
Compound: COc1ncc2cc1NS(=O)(=O)c1cccc(c1)C(=O)NCc1cccc(c1)-c1ncnc3c1SC2=C3

IC50 [1]: > 1000 nM
IC50 [2]: 36.2 nM
IC50 [3]: > 10000 nM
Compound: COc1ncc(-c2sc3c(-c4cccs4)ncnc3c2C)cc1NS(=O)(=O)c1ccccc1

IC50 [1]: > 10000 nM
IC50 [2]: 7.4 nM
IC50 [3]: 43.8 nM
Compound: COc1ncc2cc1NS(=O)(=O)c1cccc(c1)C(=O)NCC1=C(C)C=C(S1)c1ncnc3c1SC2=C3

IC50 [1]: 138 nM
Tmax [4]: 0.25 h
IC50 [2]: 0.23 nM
Ki [5]: 0.25 nM
remaining at 0.5 h [6]: 90%
Vd [7]: 0.31 L/kg
Ki [8]: 0.44 nM
IC50 [9]: 4.39 nM
EC50 [10]: 34 nM
remaining at 0.5 h [11]: 87%
IC50 [12]: 13.3 nM
clearance [13]: 1 mL/min/kg
Ki [14]: 0.08 nM
EC50 (PI3K/mTOR (Homo sapiens)): < 1 nM
AUC(0-t) [15]: 16600 ng·h/mL
remaining at 0.5 h [16]: > 98%
IC50 (Cytochrome P450 2C9): 4610 nM
half-life [17]: 23.4 h
Ki (PI3K p110 beta/p85 alpha): 0.37 nM
AUC(0-t) [19]: 58200 ng·h/mL
bioavailability [20]: 35.1%
half-life [21]: 3.66 h
IC50 [3]: 18.1 nM
Compound: COc1ncc2cc1NS(=O)(=O)c1cccc(c1)C(=O)NCC1=CC=C(S1)c1ncnc3c1SC2=C3C
inhibition (INH) [18]: Not Active
